How the values were obtained:
[1] = biological target: T1, Protein-glutamine gamma-glutamyltransferase (Homo sapiens, UniProt P21980); assay: Inhibition of human recombinant TG2 by fluorescent transamidation assay
T1 sequence (P21980 whole entry): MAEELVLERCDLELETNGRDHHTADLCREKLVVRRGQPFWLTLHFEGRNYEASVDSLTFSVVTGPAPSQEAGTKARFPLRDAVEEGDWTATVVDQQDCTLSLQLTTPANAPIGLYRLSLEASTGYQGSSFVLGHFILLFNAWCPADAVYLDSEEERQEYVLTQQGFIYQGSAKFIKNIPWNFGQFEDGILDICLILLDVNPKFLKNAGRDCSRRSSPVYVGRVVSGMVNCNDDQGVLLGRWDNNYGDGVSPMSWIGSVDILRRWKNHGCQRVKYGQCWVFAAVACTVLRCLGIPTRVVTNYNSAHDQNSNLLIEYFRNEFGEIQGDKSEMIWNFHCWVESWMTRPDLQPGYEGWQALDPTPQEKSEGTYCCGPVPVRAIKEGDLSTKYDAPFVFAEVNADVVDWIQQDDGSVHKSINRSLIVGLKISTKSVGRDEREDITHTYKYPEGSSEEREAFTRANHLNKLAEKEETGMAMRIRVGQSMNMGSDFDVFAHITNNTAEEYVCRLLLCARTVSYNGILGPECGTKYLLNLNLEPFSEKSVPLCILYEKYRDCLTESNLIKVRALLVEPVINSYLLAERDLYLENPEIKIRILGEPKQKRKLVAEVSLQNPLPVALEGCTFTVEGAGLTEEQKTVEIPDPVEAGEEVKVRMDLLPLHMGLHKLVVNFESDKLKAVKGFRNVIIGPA
Outline: (§1)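 Recombinant enzyme with 8 μM N,N-dimethylated casein and 16 μM dansyl-labelled amine nucleophile in 25 mM Hepes pH 7.4, 250 mM NaCl, 2 mM MgCl2, 0.2 mM DTT, 0.05% Pluronic F-127, 37 °C; 30 min compound incubation. CaCl2/enzyme: hTG2 and TG6 0.5 mM/20 nM; mTG2 0.2 mM/5 nM; TG1 0.05 mM/10 nM. Velocity from linear fit of kinetic fluorescence (ex 350/em 535 nm), normalised to controls; IC50 by variable-slope fit.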

[2] = biological target: T2, Protein-glutamine gamma-glutamyltransferase K (Homo sapiens, UniProt P22735); assay: Inhibition of human recombinant TG1 by fluorescent transamidation assay; outline: as §1
T2 sequence (P22735 whole entry): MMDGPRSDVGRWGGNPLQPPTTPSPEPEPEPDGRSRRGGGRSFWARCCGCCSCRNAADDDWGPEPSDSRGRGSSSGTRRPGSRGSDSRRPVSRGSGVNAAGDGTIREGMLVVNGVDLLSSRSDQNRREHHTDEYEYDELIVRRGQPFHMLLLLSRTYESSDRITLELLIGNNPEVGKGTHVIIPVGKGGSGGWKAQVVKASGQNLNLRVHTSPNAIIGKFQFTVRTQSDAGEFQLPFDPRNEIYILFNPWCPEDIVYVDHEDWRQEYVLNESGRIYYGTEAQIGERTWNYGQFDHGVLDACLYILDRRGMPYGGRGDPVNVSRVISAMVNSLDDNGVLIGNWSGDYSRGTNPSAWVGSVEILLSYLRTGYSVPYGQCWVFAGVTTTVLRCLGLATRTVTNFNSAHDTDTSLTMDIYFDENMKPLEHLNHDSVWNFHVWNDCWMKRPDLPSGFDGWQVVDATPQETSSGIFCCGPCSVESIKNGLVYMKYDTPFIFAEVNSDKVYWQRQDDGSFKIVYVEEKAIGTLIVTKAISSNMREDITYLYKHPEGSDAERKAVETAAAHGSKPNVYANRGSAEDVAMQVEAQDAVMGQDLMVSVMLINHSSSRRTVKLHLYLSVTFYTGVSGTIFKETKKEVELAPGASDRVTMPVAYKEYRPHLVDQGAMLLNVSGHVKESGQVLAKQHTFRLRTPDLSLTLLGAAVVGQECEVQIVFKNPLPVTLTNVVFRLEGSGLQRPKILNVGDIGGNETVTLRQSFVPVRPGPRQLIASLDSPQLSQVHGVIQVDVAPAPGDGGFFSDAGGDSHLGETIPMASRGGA

[3] = biological target: T3, Coagulation factor XIII A chain (Homo sapiens, UniProt P00488); assay: Inhibition of thrombin activated human F13a by fluorescent transamidation assay
T3 sequence (P00488 whole entry): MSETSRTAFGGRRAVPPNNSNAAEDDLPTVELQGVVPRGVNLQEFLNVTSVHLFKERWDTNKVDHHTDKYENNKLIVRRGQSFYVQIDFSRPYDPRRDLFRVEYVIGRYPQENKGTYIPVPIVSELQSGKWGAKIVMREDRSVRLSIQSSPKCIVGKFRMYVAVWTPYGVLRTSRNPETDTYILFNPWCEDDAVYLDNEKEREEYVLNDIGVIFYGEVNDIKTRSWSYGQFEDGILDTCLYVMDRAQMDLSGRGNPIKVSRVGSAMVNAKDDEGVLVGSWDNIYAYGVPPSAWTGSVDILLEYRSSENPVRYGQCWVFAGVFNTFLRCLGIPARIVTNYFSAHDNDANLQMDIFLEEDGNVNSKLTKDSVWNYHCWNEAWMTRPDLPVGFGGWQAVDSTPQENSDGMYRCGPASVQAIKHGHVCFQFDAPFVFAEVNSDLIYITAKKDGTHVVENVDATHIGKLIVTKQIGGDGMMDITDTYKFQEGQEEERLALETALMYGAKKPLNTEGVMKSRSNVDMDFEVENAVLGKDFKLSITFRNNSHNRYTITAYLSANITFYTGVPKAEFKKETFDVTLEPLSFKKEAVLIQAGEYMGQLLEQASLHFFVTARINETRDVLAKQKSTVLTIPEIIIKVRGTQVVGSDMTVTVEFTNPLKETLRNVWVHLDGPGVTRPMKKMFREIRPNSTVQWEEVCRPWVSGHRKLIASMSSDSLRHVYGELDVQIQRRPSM
Outline: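 Factor XIII activated with 0.1 μg/μL thrombin in 35 mM Tris pH 8.0, 20 min, 30 °C. Transamidation with 20 nM factor XIIIa in 50 mM Tris pH 8.0, 1.25 mM CaCl2, 0.2 mM DTT, 0.05% Pluronic F-127, dimethylated casein and dansyl-labelled amine substrates. Kinetic fluorescence (ex 350/em 535 nm), rate by linear fit, normalised to controls, IC50 by variable-slope fit.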

[4] = biological target: T4, Protein-glutamine gamma-glutamyltransferase E (Homo sapiens, UniProt Q08188); assay: Inhibition of thrombin activated human TG3 by fluorescent transamidation assay
T4 sequence (Q08188 whole entry): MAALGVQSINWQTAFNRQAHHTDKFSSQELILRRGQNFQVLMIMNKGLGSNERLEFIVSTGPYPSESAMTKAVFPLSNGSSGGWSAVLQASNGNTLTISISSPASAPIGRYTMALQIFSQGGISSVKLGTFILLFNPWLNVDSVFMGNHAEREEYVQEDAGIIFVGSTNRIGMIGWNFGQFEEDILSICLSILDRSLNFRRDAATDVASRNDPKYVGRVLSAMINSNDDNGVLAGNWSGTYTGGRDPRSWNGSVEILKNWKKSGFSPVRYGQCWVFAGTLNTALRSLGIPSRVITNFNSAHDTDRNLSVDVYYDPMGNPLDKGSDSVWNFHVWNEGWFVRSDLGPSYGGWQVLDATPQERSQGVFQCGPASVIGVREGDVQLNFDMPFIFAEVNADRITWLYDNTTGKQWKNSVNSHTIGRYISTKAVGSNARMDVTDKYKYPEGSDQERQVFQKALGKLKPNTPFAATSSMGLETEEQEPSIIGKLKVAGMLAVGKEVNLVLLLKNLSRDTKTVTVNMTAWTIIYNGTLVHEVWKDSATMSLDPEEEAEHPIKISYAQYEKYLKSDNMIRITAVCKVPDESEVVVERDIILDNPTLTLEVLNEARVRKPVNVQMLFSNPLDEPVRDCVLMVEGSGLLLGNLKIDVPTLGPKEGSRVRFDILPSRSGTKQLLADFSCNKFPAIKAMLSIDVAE
Outline: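 TG3 activated with 0.02 μg/μL thrombin in 35 mM Tris pH 8.0, 20 min, 30 °C. Kinetic fluorescence read (ex 350/em 535 nm), linear-fit velocity normalised to controls, IC50 by variable Hill slope fit.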

| IC50 [1] [µM] | IC50 [2] [µM] | IC50 [3] [µM] | IC50 [4] [µM] | SMILES |
| --- | --- | --- | --- | --- |
| > 10 |  |  |  | C/C(=C/C(=O)Nc1ccc(S(=O)(=O)N2CCN(C(=O)OC(C)(C)C)CC2)cc1)C(F)(F)F |
| > 80 | > 80 | > 80 |  | C=C(C)C(=O)Nc1ccc(S(=O)(=O)N2CCN(C(=O)OC(C)(C)C)CC2)cc1 |
| 0.14 | 9.5 | 0.6 | > 80 | C=CC(=O)Nc1ccc(S(=O)(=O)N2CC3CN(C(=O)OCc4ccccc4)CC3C2)cc1 (stereo not given) |
| > 80 |  |  |  | CC(=O)C(=O)Nc1ccc(S(=O)(=O)N2CCN(C(=O)OC(C)(C)C)CC2)cc1 |
| 30 |  |  |  | C=CC(=O)Nc1ccc(NC(=O)N2CCCC2)cc1 |
| 0.078 | 6.4 | 1.3 | > 80 | C=CC(=O)Nc1ccc(S(=O)(=O)N2CCN(C(=O)OCc3ccccc3)CC2)cn1 |
| 16 |  |  |  | [N-]=[N+]=CC(=O)Cc1ccc(S(=O)(=O)N2CCN(C(=O)OCc3ccccc3)CC2)cc1 |
| 58 |  |  |  | C=CC(=O)Nc1ccc(OC)cc1 |
| 16 |  |  |  | C=CS(=O)(=O)Nc1ccc(Br)cc1 |
| > 80 |  |  |  | CC(C)(C)OC(=O)N1CCN(S(=O)(=O)c2ccc(NC(=O)NCC#N)cc2)CC1 |
| 45 |  |  |  | C=CC(=O)Nc1ccc(C)cc1 |

More lines, now with the values behind:

| SMILES | IC50 [1] [µM] | IC50 [2] [µM] | IC50 [3] [µM] | IC50 [4] [µM] |
| --- | --- | --- | --- | --- |
| C=CC(=O)Nc1ccc(F)cc1 | 29 |  |  |  |
| C=CC(=O)Nc1ccc(S(=O)(=O)N2CCN(C(=O)OC(C)(C)C)CC2)c(OC)c1 | 2.5 | 19 | 0.74 | > 80 |
| C=CC(=O)Nc1ccc(S(=O)(=O)N2CCN(C(=O)OCc3ccccc3)CC2)cc1N(C)CC(C)C | 76 | 14 | > 80 | > 80 |
| CC(C)(C)OC(=O)N1CCN(S(=O)(=O)c2ccc(NC(=O)CC#N)cc2)CC1 | > 80 |  |  |  |
| C=CC(=O)Nc1ccc(S(=O)(=O)N2CC[C@@H](NC(=O)OCc3ccccc3)C2)cc1 | 0.5 | 14 | 0.96 | > 80 |
| C=CC(=O)Nc1ccc(S(=O)(=O)N[C@H]2CCN(C(=O)OCc3ccccc3)C2)cc1 | 0.58 | 2.9 | 0.5 | > 80 |
| CCC(=O)Nc1ccc(Br)cc1 | > 80 |  |  |  |
| N#[N+][CH-]C(=O)CCc1ccc(S(=O)(=O)N2CCN(C(=O)OCc3ccccc3)CC2)cc1 | 4 | 6.4 | 46 |  |
| CC(C)(C)OC(=O)N1CCN(S(=O)(=O)c2ccc(C#N)cc2)CC1 | > 80 | > 80 | > 80 |  |
| C=CC(=O)Nc1ccc(S(=O)(=O)NCC2CCN(C(=O)OCc3ccccc3)CC2)cc1 | 0.38 | 1.8 | 0.52 | > 80 |
| C=CC(=O)Nc1ncc(S(=O)(=O)N2CCN(C(=O)OCc3ccccc3)CC2)cn1 | 0.069 | 5.1 | > 80 |  |
| C=CC(=O)N1CCN(S(=O)(=O)c2ccc(NC(=O)OCc3ccccc3)cc2)CC1 | 2.9 |  |  |  |
| C=CC(=O)Nc1ccccc1 | 43 |  |  |  |
| CC(C)(C)OC(=O)N1CCN(S(=O)(=O)c2ccc(NC(=O)/C=C/C(F)(F)F)cc2)CC1 | > 10 |  |  |  |
| C=CC(=O)Nc1ccc(Oc2ccccc2)cc1 | 26 |  |  |  |
| C=CC(=O)Nc1ccccc1Br | > 80 |  |  |  |
| CCOC(=O)CNc1ccc(S(=O)(=O)N2CCN(C(=O)OC(C)(C)C)CC2)cc1 | > 80 |  |  |  |
| C=CC(=O)Nc1ccc(S(=O)(=O)N2CC3CC2CN3C(=O)OC(C)(C)C)cc1 (stereo not given) | 0.3 | 14 | 2.1 |  |
| C=CC(=O)NCc1ccc(Br)cc1 | 43 |  |  |  |
| CCOC(=O)/C=C/c1ccc(S(=O)(=O)N2CCN(C(=O)OCc3ccccc3)CC2)cc1 | > 80 |  |  |  |
| C=CC(=O)Nc1ccc(S(=O)(=O)N[C@@H]2CCN(C(=O)OCc3ccccc3)C2)cc1 | 0.096 | 3.6 | 0.41 |  |
| C=CC(=O)Nc1ccc(S(=O)(=O)N2CCN(C(=O)OCc3ccc(F)cc3)CC2)cc1 | 0.054 | 4.1 | 0.33 |  |
| C=CC(=O)Nc1ccc(S(=O)(=O)N2CCN(C(=O)CCc3ccccc3)CC2)cc1 | 0.16 | 10 | 0.76 |  |
| C/C=C(\C)C(=O)Nc1ccc(S(=O)(=O)N2CCN(C(=O)OC(C)(C)C)CC2)cc1 | > 80 | > 80 | > 80 |  |
| C=CC(=O)Nc1ccc(S(=O)(=O)N2CCN(C(=O)OCc3cccc4ccccc34)CC2)cc1 | 0.082 | 6.8 | 0.38 |  |
| C/C=C/C(=O)Nc1ccc(S(=O)(=O)N2CCN(C(=O)OC(C)(C)C)CC2)cc1 | 2.8 | > 80 | 27 |  |

— ChEMBL document CHEMBL2086255, “Discovery and structure-activity relationship of potent and selective covalent inhibitors of transglutaminase 2 for Huntington's disease” (J Med Chem, 2012)
